Drawing on PubChem BioAssay AID504383 (The Scripps Research Institute Molecular Screening Center, 2011), this text covers activation for 92 compounds.

In all, about 2,500 compounds went through this assay and about 1,200 (48%) were called active.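 How the source made its calls: active means mean activation above the low control average plus 3 SD, as set in the primary screen (cut at about 12% in these data); inactive means the rest.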 The set was probably picked from earlier hits. Some of the results follow.

For this experiment, the target named is Troponin I, cardiac muscle (Homo sapiens) + Troponin T, cardiac muscle (Homo sapiens) + Troponin C, slow skeletal and cardiac muscles (Homo sapiens) (UniProt P19429+P45379+P63316). The experiment can be described thus: calcium sensitizers of cardiac thin filaments – biochemical, IANBD-TnC fluorescence, triplicate, confirmation (AID 504383).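 Further: 0% = DMSO at 0.472 mM calcium and 100% = DMSO at 2.9 mM calcium.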 The note with it: IANBD-labeled cardiac RTF, Ca2+ sensitivity fluorescence; at 7.2 µM; stronger effect = higher value; scaled from EC20 to saturating calcium; tested at EC20 calcium, 0.472 mM. In outline:
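Assay system: labelled regulated thin filament protein complex; schedule: 15 min compound incubation with filaments at 25 °C; benchmarks: low control EC20 calcium, high control EC100 calcium; reagent: Ca2+ 0.472 mM, EC20 level; doses: one dose, 7.2 µM nominal; evaluation: fluorescence gain scaled between EC20 and EC100 calcium controls; signal: filament fluorescence intensity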
For `N#Cc1ccc(S(=O)(=O)NC2CCN(Cc3ccccc3)CC2)cc1`, the activation was 9.61% (inactive).
With `CCOc1ccc(C2C(C#N)=C(N)SC(N)=C2C#N)c(OCC)c1`, the activation was 10% (inactive).
The same measure for `COc1ccc(O)c(/C=C2/SC(=S)N(Cc3ccccc3)C2=O)c1`: 0.43% (inactive).
The same measure for `CCNC(=S)N/N=C/c1sc(N2CCCCC2)nc1-c1cccs1`: 1.11% (inactive); for `C=CCOc1ccc(C2OC34CCCCC3C(C#N)(C#N)C2(C#N)C(=N)O4)cc1` (configuration not stated): 11.3% (inactive); for `Cc1ccccc1N1C(=O)c2cccc3c(N(C)CCO)ccc(c23)C1=O`: 11.1% (inactive).
The same measure for `CC1=N/C(=C/c2ccc([N+](=O)[O-])cc2)C(=O)N1c1ccc(Cl)cc1Cl`: 6.42% (inactive); for `COc1ccc2cc(C(=O)N/N=C/c3sc4ccccc4c3O)ccc2c1`: 277% (active); for `COC(=O)C1=COC(C)C2CN3CCc4c([nH]c5cc(OC)c(OC)cc45)C3CC12` (configuration not stated): 15.2% (active).
Consider `CCN1C(=O)[C@@H]2[C@@H](c3ccc(-c4cccc(Cl)c4)cc3)N3CCC[C@@]3(C(=O)OC)[C@@H]2C1=O`, for which the activation is 14% (active).
Regarding `CCN(CC)c1ccc(/C=C2/SC(=O)N(C(C)C)C2=O)o1`, the activation was 15.2% (active).
The same measure for `O=C(NCc1csc2ccccc12)Nc1cc(Cl)cc(Cl)c1`: 7.6% (inactive).
The result for `CCOC(=O)C1CCCN(C2=NC(=O)/C(=C/c3ccc(O)c(OC)c3)S2)C1` (configuration not stated) reads -0.88% (inactive).
On to `COc1ccc(/C=c2\s/c(=C/C(=O)c3ccc(C)cc3)[nH]c2=O)cc1OC`, for which the activation was 1.66% (inactive).
In the case of `Cc1ccc([C@@H]2C3COCC=C3C(C#N)=C(N)C2(C#N)C#N)o1` (some centres not stated), the activation is 13.5% (active).
`COCCCN1C(=O)/C(=C/c2ccc(CNS(=O)(=O)c3ccccc3)o2)C(C(=O)OC)=C1C`: the activation is 8.19% (inactive).
`CCN(CC)c1ccc2cc(C(=O)NCc3ccc(F)cc3)c(=N)oc2c1`: the activation is 54.1% (active).
In the case of `Cn1cc(/C=C2\SC(=S)N(NC(=O)c3cccc(Cl)c3)C2=O)c2ccccc21`, the activation is 52.1% (active).
The same measure for `O=C/C(=C\Nc1ccc(S(=O)(=O)CCO)cc1)c1nc2cc(Cl)ccc2o1`: 65% (active).
Regarding `CCOC(=O)c1c(-c2ccccc2Cl)csc1NC(=O)c1cc(S(=O)(=O)N2CCOCC2)ccc1C`, the activation is 12.7% (active).
The same measure for `CN1CCCN(Cc2cccc3ccccc23)CC1`: 9.8% (inactive); for `COc1ccc(C2c3ccc(O)cc3Oc3ncn(CCN4CCOCC4)c(=N)c32)cc1OC` (configuration not stated): 23% (active); for `N=C1/C(=C\c2coc3ccc(O)cc3c2=O)C(=O)N=C2SC=CN12`: 5.99% (inactive).
As to `CCCNC(=O)Cn1c(=O)/c(=C/c2ccc(-c3ccc([N+](=O)[O-])cc3)o2)s/c1=C\C(=O)C(C)(C)C`, the activation is 29.9% (active).
The same measure for `CCN(C(=O)c1cnc(NC(C)C)cc1C(F)(F)F)c1ccc(Cl)cc1`: 4.41% (inactive); for `COc1ccc(NC(=O)CS(=O)(=O)c2cccc(Cl)c2)cc1`: 6.14% (inactive).
Turning to `O=C(c1ccncc1)N(Cc1ccccc1)Cc1nc2ccccc2c(=O)[nH]1`, the activation was 9.24% (inactive).
The result for `CC(C)(C)C1(O)CC(C(F)(F)F)=NN1C(=O)CCCc1ccccc1` (configuration not stated) reads 3.64% (inactive); that for `O=C(NC1CCCCC1)c1cccc2c1C(=O)c1ccc(N3CCCC3)cc1S2(=O)=O`, 87.8% (active); that for `COc1ccc(CN=C2NC(=O)CC(C(=O)Nc3ccc(F)cc3)S2)cc1` (configuration not stated), 10.2% (inactive).
Turning to `COc1ccc(C2c3ccc(O)cc3Oc3ncn(CCCO)c(=N)c32)cc1OC` (configuration not stated), the activation is 6.69% (inactive).
The result for `O=C(O)c1cc(-c2ccc(/C=C3/SC(=S)N(Cc4ccccc4)C3=O)o2)ccc1Cl` reads 5.81% (inactive).
With `O=C(NCC1CC1)Nc1cccc(Cl)c1`, the activation was 2.84% (inactive).
The same measure for `CCOC(=O)c1ccc(-n2c(CCC(=O)O)ccc2-c2cccs2)cc1`: 2.47% (inactive).
With `O=S(=O)(c1ccc(NC(=S)Nc2ccccc2)cc1)N1CCOCC1`, the activation was 24.5% (active).
Consider `Cn1nc([N+](=O)[O-])c(C(C#N)c2ccccn2)c(Cl)c1=O` (configuration not stated), for which the activation was 8.7% (inactive).
The result for `CCN(CC)c1ccc2cc(-c3nc4ccccc4n3C)c(=O)oc2c1` reads 6.19% (inactive); that for `CCCN1CCc2c(sc(NC(=S)NC(=O)c3ccccc3)c2C#N)C1`, 270% (active); that for `CS(=O)(=O)N(CC(=O)N/N=C/c1ccco1)c1ccccc1Br`, 116% (active).
As to `CCOC(=O)c1ccc[n+](CC(=O)Nc2cc(C(F)(F)F)ccc2Cl)c1`, the activation is 13% (active).
On to `O=C1c2cccc3cc([N+](=O)[O-])cc(c23)C(=O)N1CCN1CCCC1`, for which the activation is 8.4% (inactive).
Consider `CCn1c(=O)c(C(=O)CN2CCCc3ccccc32)c(N)n(Cc2ccccc2)c1=O`, for which the activation is 60% (active).
With `N#CCC(=O)N/N=C/c1ccc(N2N=C(c3ccccc3)CC2c2ccccc2)cc1` (configuration not stated), the activation is 8.4% (inactive).
`O=C(c1ccc(Cn2cc([N+](=O)[O-])cn2)o1)N1N=C(C(F)F)CC1(O)C(F)F` (configuration not stated): the activation was 14.1% (active).
The same measure for `CN(/N=C/c1ccc(O)cc1O)c1ncc(C(F)(F)F)cc1Cl`: 6.15% (inactive).
The result for `O=C(COc1ccc(Cl)cc1[N+](=O)[O-])N1CCCCC1` reads 48.7% (active).
For the compound `COc1ccccc1NC(=O)/C=C/C(=O)O`, the activation is 9.02% (inactive).
The same measure for `CC(C)Cn1c(N)c(C(=O)COC(=O)c2cc(F)cc(F)c2)c(=O)n(C)c1=O`: 225% (active).
In the case of `CCN(CC)c1ccc2cc(-c3nnc(-c4ccncc4)o3)c(=O)oc2c1`, the activation was 18.1% (active).
In the case of `O=C1c2cccc3c([N+](=O)[O-])ccc(c23)C(=O)N1Cc1cccnc1`, the activation is 3.03% (inactive).
Take `COC(=O)C(=N/Nc1ccccc1C(=O)OC)/C(C)=N/O`: the activation is 35.7% (active).
The result for `CC1(C)CC2CC(C)(CN2CC(=O)C(C#N)c2ccccc2)C1` (configuration not stated) reads 7.07% (inactive); that for `CC(O)c1cccc(N=Cc2ccc3ccccc3c2O)c1` (configuration not stated), 13.9% (active); that for `O=C(O)c1cccc2c1C(=O)c1ccc(N3CCCC3)cc1S2(=O)=O`, 6.28% (inactive).
Turning to `COc1ccccc1C(=O)Nc1ccc(OC(C)C(=O)N2CCOCC2)cc1` (configuration not stated), the activation was 2020% (active).
The same measure for `C#CCN1C(=O)S/C(=C/C=C/c2ccc(N(C)C)cc2)C1=O`: 9.72% (inactive); for `CCc1ccc(C(=O)Nc2cccnc2Oc2ccc(Cl)cc2)cc1`: 22% (active); for `CC1CC(C)CN(C(=O)COC(=O)CCc2nc3ccccc3c(=O)[nH]2)C1` (configuration not stated): 8.84% (inactive).
`S=C(Nc1ccc(Cl)cc1)N(CCCN1CCOCC1)Cc1ccco1`: the activation was 11.2% (inactive).
Consider `Cc1ccc(CNC(=O)CCn2cc(-c3ccc(C)cc3)nc2-c2ccncc2)cc1`, for which the activation was 57.1% (active).
The result for `CN(/N=C/c1ccc(-c2ccc([N+](=O)[O-])cc2)o1)c1ccccc1` reads 30.8% (active); that for `COc1ccccc1-c1sc2ccccc2c1-c1ccc(Br)nc1`, -1.06% (inactive); that for `Fc1ccc(-c2[nH]ncc2CN(CC2CCC2)CC2CCCO2)c(F)c1` (configuration not stated), 46.1% (active).
With `N#CC1(C#N)CC(C=O)=C(N)C1(C#N)CC(=O)c1ccc(F)cc1` (configuration not stated), the activation is 18.1% (active).
The result for `CC(C)(C)c1ccc(C(=O)N/C(=C\c2cccs2)C(=O)NCc2ccco2)cc1` reads 9.9% (inactive); that for `COCCN1C(=O)/C(=C/c2ccc(N3CCCC3)cc2)SC1=S`, 15.2% (active).
In the case of `COc1ccc(-n2c(O)c(/C=N/NS(=O)(=O)c3cc(C)ccc3C)c3ccccc3c2=O)cc1OC`, the activation is 10.9% (inactive).
On to `CCN1/C(=C/C=C2/SC(=Nc3cccc4ncccc34)N(C)C2=O)Sc2ccccc21`, for which the activation was 28.3% (active).
With `O=C(CCc1nc2sc3c(c2c(=O)[nH]1)CCCC3)Nc1ccccc1Cl`, the activation was 84.3% (active).
The same measure for `CCCCC1OC23CCCCC2C(C#N)(C(=N)O3)C1(C#N)C#N` (configuration not stated): 10.2% (inactive).
The same measure for `CCSc1nnc(-c2sc3nnc(-c4ccccc4)c(-c4ccccc4)c3c2N)o1`: 6.28% (inactive).
The same measure for `C[C@@H](C(=O)N1CCNCC1)n1cc(CCCN=C(N)N)nn1`: 107% (active); for `Cc1ccc(C(=O)NCC(=O)OCC(=O)c2ccc(Cl)s2)cc1`: 232% (active); for `O=C(NCc1nnc(SCC(=O)N2CCCCCC2)o1)c1ccco1`: 28.5% (active).
On to `Nc1nc2ccccc2n1CCOc1ccc(Br)cc1`, for which the activation was 12.1% (active).
The result for `Cc1cc(C)c(C(N)=O)c(Nc2ccc(F)cc2)n1` reads 1.65% (inactive).
As for `CCc1ccc2c(COC(=O)CNS(=O)(=O)c3ccc(NC(C)=O)cc3)cc(=O)oc2c1`, the activation is 34.8% (active).
For `Cc1cccc(OCCNc2ccc(C(F)(F)F)cc2[N+](=O)[O-])c1`, the activation was 159% (active).
The result for `O=C(C1=NN(c2ccccc2)C2C(=O)N(c3ccc(Cl)cc3)C(=O)C12)c1ccccc1` (configuration not stated) reads 2.79% (inactive); that for `COc1cc(SC)ccc1C(=O)Nc1nc2ccccc2[nH]1`, 9.59% (inactive).
The same measure for `O=C(CSCc1ccco1)NC1CCCC1`: 13.6% (active).
With `C=CCNc1oc(COc2ccc(C)cc2)nc1C#N`, the activation is 25.2% (active).
The same measure for `C=C1CCN([C@@H](Cc2ccccc2)C(=O)O)S(=O)(=O)c2ccccc21`: 15.6% (active).
The result for `O=C(O)/C=C/C(=O)NCc1csc2ccccc12` reads 278% (active); that for `Cc1cc([N+](=O)[O-])nn1CC(=O)Nc1c(C)n(C)n(-c2ccccc2)c1=O`, 8.97% (inactive); that for `Cc1cc(/C=C2/NC(=O)N(Cc3ccccc3F)C2=O)c(C)n1C`, 25.1% (active).
Regarding `CCN(CC)c1nc2ccccc2nc1C(C#N)C(=O)NCCc1ccccc1` (configuration not stated), the activation was 532% (active).
The result for `COc1ccccc1N1CCN(C(=O)c2cn(-c3ccccc3)nc2-c2cccnc2)CC1` reads 10% (inactive); that for `O=C(CSC1=NS(=O)(=O)c2ccccc2N1)N1CCCCC1`, 68.3% (active).
Take `Nc1ccn([C@H]2C[C@H](O)[C@@H](CO)O2)c(=O)n1`: the activation was 11.1% (inactive).
The result for `COc1cc(/C=C2\SC(=Nc3ccccc3)NC2=O)cc(Cl)c1O` reads 3.89% (inactive); that for `CN(C)c1ccc(/C=C/c2cc[n+](C)cc2)cc1`, 28.1% (active).
